Results taken from ChEMBL document CHEMBL3399971.

Key:
[1] = Cytotoxicity against mouse BV2 cells by CytoTox96 non-radioactive cytotoxicity assay; assay type: cell-based, BV-2; conditions: for MNTC: BV2 cells, read-out: MNCC
Method in brief: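 BV2 murine microglia in DMEM with 10% FBS, 37°C, 5% CO2. Compounds in 0.02% DMSO (final) added 1 h before LPS (50 ng/ml), 24 h co-incubation. Viability by CytoTox96 non-radioactive kit. Value is the highest concentration without obvious cytotoxicity.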

[2] = molecular target: Metabotropic glutamate receptor 5 (Mus musculus, UniProt Q3UVX5); assay: Positive allosteric modulator activity at mGluR5 in mouse BV2 cells assessed as inhibition of nitric oxide production pre-treated 1 hr before lipopolysaccharide stimulation and measured 24 hrs post lipopolysaccharide stimulation by Griess reagent assay; assay type: cell-based, BV-2
Method in brief: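 BV2 microglia grown in DMEM plus 10% FBS at 37°C, 5% CO2. Pretreated 1 h with compound in 0.02% DMSO (final), then stimulated with LPS 50 ng/ml for 24 h. Read-out is supernatant nitrite by Griess reagent as a proxy for NO. IC50 is the mean of three independent experiments.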

[3] = Selectivity index, ratio of MNCC against mouse BV2 cells to IC50 for mGluR5 in mouse BV2 cells; assay type: functional, BV-2

Sequence of Metabotropic glutamate receptor 5 (Q3UVX5 whole entry): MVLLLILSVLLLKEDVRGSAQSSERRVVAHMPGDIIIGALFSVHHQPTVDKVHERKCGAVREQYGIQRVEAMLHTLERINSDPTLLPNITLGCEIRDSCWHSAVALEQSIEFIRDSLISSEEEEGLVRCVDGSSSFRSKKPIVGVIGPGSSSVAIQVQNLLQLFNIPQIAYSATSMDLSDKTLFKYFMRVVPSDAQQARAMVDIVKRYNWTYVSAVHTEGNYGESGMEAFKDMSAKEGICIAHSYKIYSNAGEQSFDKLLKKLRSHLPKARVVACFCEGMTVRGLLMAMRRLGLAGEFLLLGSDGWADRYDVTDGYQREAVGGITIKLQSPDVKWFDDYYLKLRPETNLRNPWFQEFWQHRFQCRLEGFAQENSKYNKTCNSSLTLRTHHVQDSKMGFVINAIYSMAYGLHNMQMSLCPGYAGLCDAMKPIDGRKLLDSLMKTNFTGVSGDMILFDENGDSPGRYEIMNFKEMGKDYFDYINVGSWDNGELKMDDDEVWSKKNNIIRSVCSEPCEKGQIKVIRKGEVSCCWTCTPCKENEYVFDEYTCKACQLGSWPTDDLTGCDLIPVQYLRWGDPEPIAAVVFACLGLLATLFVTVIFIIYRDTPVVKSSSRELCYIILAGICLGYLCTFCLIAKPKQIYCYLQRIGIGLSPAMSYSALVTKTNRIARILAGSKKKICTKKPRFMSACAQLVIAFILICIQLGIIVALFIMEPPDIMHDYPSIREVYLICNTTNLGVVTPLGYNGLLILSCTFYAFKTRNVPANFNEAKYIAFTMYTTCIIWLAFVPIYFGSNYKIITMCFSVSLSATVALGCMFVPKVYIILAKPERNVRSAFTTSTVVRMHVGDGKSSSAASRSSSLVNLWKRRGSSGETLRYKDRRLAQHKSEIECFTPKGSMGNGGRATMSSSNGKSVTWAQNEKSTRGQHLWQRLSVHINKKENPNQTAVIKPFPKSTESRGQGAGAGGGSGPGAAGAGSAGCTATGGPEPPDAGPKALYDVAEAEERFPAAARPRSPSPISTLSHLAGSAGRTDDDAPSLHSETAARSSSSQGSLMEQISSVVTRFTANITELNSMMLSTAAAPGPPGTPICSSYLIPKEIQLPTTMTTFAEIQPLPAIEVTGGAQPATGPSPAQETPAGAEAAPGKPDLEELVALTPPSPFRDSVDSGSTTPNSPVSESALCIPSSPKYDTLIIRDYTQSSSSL

SMILES	MNTC [1]	IC50 ([2]; read-out: IC50)	Selectivity Index [3]	MNCC ([1]; bv-2)	IC50 ([2]; bv-2)
O=C(Nc1nc2ccccc2[nH]1)c1ccc(F)cc1	1 mM	15 µM	67.1	–	–
O=C(Nc1nc2ccccc2[nH]1)c1ccc([N+](=O)[O-])cc1	0.3 mM	33 µM	9.2	–	–
O=C(Nc1nc2ccccc2[nH]1)c1ccccc1F	1 mM	36 µM	28	–	–
O=C(Nc1nc2ccccc2[nH]1)c1cccc(Cl)c1	1 mM	29 µM	34.6	–	–
CN(C)c1cccc(C(=O)Nc2nc3ccccc3[nH]2)c1	0.3 mM	20 µM	14.7	–	–
O=C(Nc1nc2ccccc2[nH]1)C1CCC1	0.06 mM	15 µM	3.97	–	–
COc1cccc(C(=O)Nc2nc3ccccc3[nH]2)c1	1 mM	120 µM	8.06	–	–
COc1ccc(C(=O)Nc2nc3ccccc3[nH]2)cc1	1 mM	100 µM	10.1	–	–
O=C(Nc1nc2ccccc2[nH]1)c1cccc([N+](=O)[O-])c1	1 mM	29 µM	–	–	–
O=C(Nc1nc2ccccc2[nH]1)c1ccccc1	1 mM	160 µM	6.17	–	–
O=C(Nc1nc2ccccc2[nH]1)c1ccccc1Cl	0.3 mM	110 µM	2.67	–	–
O=C(Nc1nc2ccccc2[nH]1)c1ccccc1C(F)(F)F	1 mM	88 µM	11.3	–	–
O=C(Nc1nc2ccccc2[nH]1)c1ccccn1	–	–	–	ND(Insoluble)	ND(Insoluble)
CN(C(=O)c1cccc(Cl)c1)c1nc2ccccc2[nH]1	1 mM	210 µM	4.85	–	–
O=C(Sc1nc2ccccc2[nH]1)c1cccc(Cl)c1	1 mM	160 µM	6.36	–	–
O=C(Nc1nc2ccccc2[nH]1)c1cccc(C(F)(F)F)c1	0.2 mM	12 µM	17.2	–	–
O=C(Nc1nc2ccccc2[nH]1)c1ccc(C(F)(F)F)cc1	1 mM	59 µM	16.9	–	–
O=C(Nc1nc2ccccc2[nH]1)c1ccncc1	1 mM	–	–	–	–
O=C(Nc1nc2ccccc2[nH]1)c1cc(Cl)ccc1Cl	0.1 mM	12 µM	8.33	–	–
O=C(Nc1nc2ccccc2[nH]1)c1cc(C(F)(F)F)ccc1C(F)(F)F	0.06 mM	34 µM	1.74	–	–
O=C(Nc1nc2ccccc2[nH]1)c1ccc(Cl)c(Cl)c1	0.1 mM	9.8 µM	10.2	–	–
O=C(Nc1nc2ccccc2[nH]1)c1cc(Cl)cc(Cl)c1	0.8 mM	6.4 µM	125	–	–
COc1cc(C(=O)Nc2nc3ccccc3[nH]2)ccc1S(N)(=O)=O	1 mM	150 µM	6.59	–	–
O=C(/C=C/c1ccncc1)Nc1nc2ccccc2[nH]1	1 mM	22 µM	44.8	–	–
O=C(Nc1nc2ccccc2[nH]1)C1CCCCC1	1 mM	42 µM	24.1	–	–
Fc1cccc(/C=N/N=C/c2cccc(F)c2)c1	0.5 mM	–	–	–	–
O=C(Nc1nc2ccccc2[nH]1)c1ccc(Cl)cc1	1 mM	25 µM	40.4	–	–
